# Test results from the M2OR odorant receptor database.
# Substitutions are numbered along the chain they refer to.
# Columns and labels:
# Details in all cases: stereoisomer not certain
# OR1L3 (Homo sapiens) = target: T1, OR1L3 (Homo sapiens) (UniProt Q8NH93)
# T1 sequence (whole entry): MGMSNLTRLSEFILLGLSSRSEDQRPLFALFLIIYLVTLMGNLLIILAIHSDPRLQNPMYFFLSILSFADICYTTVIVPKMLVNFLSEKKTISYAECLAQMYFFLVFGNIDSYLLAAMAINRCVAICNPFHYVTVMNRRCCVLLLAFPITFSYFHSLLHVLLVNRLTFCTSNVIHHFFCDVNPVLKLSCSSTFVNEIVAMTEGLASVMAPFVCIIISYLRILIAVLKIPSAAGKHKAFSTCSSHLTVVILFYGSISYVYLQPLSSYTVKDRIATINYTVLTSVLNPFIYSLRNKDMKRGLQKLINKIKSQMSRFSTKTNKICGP
# Method in brief: (§1)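 Each entry records the cell line, G-protein, co-transfected protein and tags used. Methods varied with the source, often transient luciferase assays in mammalian cell lines. A receptor–molecule pair is called responsive (active) if the original authors judged its signal statistically different from baseline and non-responsive (inactive) otherwise.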
# OR1L4 (Homo sapiens) = target: T2, OR1L4 (Homo sapiens) (UniProt Q8NGR5)
# T2 sequence (whole entry): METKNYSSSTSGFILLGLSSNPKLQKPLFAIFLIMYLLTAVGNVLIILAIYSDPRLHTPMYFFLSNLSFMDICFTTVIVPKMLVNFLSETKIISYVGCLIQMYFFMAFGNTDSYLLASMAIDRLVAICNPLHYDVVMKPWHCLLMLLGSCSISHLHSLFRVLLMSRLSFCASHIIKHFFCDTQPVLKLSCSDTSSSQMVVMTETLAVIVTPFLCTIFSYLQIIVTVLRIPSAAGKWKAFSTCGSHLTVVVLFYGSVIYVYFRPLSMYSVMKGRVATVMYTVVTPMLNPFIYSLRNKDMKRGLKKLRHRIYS
# Method in brief: as §1
# OR1L4 = tested on: T3, OR1L4
# T3 sequence (whole entry): T2 sequence (whole entry) with G234R
# Method in brief: as §1
# OR1L6 (Homo sapiens) = target: T4, OR1L6 (Homo sapiens) (UniProt Q8NGR2)
# T4 sequence (whole entry): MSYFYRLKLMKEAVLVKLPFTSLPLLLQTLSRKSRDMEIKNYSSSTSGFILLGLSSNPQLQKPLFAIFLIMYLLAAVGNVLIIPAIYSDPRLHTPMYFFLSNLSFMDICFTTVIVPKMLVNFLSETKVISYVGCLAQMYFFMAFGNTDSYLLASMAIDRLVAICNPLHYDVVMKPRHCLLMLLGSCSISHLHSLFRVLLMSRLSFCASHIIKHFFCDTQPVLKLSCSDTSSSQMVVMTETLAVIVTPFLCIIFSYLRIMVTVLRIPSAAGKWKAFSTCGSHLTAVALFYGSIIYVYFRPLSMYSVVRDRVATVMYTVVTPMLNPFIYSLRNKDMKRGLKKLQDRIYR
# Method in brief: as §1
# OR1L8 (Homo sapiens) = target: T5, OR1L8 (Homo sapiens) (UniProt Q8NGR8)
# T5 sequence (whole entry): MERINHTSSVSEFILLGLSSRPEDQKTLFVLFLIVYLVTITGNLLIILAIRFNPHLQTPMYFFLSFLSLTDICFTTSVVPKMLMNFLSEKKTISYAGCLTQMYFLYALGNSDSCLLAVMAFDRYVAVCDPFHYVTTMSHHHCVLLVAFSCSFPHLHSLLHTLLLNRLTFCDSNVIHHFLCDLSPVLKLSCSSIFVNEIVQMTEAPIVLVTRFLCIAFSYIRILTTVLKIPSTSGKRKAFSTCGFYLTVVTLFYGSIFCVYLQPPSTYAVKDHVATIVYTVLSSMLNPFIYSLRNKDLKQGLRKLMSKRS
# Method in brief: as §1
# OR1L8 T27P R211P = tested on: T6, OR1L8 T27P R211P
# T6 sequence (whole entry): T5 sequence (whole entry) with T27P, R211P
# Method in brief: as §1
# OR1M1 (Homo sapiens) = target: T7, OR1M1 (Homo sapiens) (UniProt Q8NGA1)
# T7 sequence (whole entry): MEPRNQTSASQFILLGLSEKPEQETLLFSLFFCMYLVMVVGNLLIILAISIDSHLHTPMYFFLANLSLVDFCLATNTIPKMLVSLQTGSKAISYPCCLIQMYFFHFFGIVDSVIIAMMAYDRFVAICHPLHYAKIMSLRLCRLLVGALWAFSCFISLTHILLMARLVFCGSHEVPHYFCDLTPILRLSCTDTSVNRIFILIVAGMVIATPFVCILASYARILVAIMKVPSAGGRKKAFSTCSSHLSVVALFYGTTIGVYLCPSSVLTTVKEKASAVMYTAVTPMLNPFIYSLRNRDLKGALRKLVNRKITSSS
# Method in brief: as §1
# OR1N1 (Homo sapiens) = target: T8, OR1N1 (Homo sapiens) (UniProt Q8NGS0)
# T8 sequence (whole entry): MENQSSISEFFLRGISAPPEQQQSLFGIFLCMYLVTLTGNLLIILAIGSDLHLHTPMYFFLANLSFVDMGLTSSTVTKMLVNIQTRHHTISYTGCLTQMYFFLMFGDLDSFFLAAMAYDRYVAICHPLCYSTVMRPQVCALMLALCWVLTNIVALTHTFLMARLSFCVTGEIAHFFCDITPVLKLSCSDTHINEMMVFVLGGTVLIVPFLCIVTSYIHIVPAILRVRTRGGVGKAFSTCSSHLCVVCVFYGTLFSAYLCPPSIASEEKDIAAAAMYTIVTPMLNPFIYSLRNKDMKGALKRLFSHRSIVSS
# Method in brief: as §1
# OR1N2 W37R = tested on: T9, OR1N2 W37R
# T9 sequence (whole entry): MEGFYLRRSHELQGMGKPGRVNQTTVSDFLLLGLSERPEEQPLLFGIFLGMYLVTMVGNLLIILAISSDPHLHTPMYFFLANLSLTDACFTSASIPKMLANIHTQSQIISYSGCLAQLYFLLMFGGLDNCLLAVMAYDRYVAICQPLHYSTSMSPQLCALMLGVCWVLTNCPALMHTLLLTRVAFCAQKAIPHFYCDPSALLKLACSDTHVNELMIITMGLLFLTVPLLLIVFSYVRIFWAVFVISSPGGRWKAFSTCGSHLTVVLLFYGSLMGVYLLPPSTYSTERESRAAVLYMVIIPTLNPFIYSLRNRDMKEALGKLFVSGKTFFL
# Method in brief: as §1
# OR1N2 = tested on: T10, OR1N2
# T10 sequence (whole entry): T9 sequence (whole entry) with R37W
# Method in brief: as §1
# OR1Q1 (Homo sapiens) = target: T11, OR1Q1 (Homo sapiens) (UniProt Q15612)
# T11 sequence (whole entry): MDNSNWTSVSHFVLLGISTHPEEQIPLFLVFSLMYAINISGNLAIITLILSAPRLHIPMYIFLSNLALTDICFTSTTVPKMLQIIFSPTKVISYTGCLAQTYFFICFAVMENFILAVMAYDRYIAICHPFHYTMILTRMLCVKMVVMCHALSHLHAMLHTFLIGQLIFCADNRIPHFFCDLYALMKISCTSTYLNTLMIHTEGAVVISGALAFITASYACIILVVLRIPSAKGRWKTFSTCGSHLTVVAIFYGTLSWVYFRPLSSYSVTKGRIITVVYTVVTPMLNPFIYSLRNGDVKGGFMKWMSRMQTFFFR
# Method in brief: as §1
# OR1Q1 = tested on: T12, OR1Q1
# T12 sequence (whole entry): T11 sequence (whole entry) with Q24R, I163M
# Method in brief: as §1
# OR1S1 (Homo sapiens) = target: T13, OR1S1 (Homo sapiens) (UniProt Q8NH92)
# T13 sequence (whole entry): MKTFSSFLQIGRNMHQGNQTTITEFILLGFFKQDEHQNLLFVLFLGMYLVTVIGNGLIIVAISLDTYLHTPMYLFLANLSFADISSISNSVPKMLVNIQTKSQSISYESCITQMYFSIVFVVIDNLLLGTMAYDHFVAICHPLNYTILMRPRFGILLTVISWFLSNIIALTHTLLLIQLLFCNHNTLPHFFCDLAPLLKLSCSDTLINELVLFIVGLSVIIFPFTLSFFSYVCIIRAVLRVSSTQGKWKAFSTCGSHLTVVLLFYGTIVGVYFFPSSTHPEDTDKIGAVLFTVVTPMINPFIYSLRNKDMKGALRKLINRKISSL
# Method in brief: as §1
# OR1S2 (Homo sapiens) = target: T14, OR1S2 (Homo sapiens) (UniProt Q8NGQ3)
# T14 sequence (whole entry): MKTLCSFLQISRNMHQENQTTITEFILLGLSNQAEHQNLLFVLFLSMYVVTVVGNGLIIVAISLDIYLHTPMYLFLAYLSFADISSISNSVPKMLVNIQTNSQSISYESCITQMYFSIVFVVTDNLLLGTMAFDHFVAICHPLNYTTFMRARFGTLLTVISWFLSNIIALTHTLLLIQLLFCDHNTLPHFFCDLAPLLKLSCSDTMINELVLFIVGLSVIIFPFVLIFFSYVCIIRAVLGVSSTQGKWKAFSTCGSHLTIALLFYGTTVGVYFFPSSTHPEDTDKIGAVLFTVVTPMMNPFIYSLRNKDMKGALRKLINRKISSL
# Method in brief: as §1
# OR1S2 E17G = tested on: T15, OR1S2 E17G
# T15 sequence (whole entry): T14 sequence (whole entry) with E17G
# Method in brief: as §1
# OR1S2 V225T G240R = tested on: T16, OR1S2 V225T G240R
# T16 sequence (whole entry): T14 sequence (whole entry) with V225T, G240R
# Method in brief: as §1
# OR2A1 (Homo sapiens) = target: T17, OR2A1 (Homo sapiens) (UniProt Q8NGT9)
# T17 sequence (whole entry): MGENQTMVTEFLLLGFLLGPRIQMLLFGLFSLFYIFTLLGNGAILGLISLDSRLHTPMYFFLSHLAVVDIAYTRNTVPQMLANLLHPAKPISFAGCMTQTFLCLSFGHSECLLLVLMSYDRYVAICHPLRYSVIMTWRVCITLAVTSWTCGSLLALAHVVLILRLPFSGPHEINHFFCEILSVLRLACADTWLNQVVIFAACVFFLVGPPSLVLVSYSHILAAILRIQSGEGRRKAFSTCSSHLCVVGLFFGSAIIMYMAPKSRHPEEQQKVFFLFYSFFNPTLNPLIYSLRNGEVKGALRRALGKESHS
# Method in brief: as §1
# OR2A1 S168C = tested on: T18, OR2A1 S168C
# T18 sequence (whole entry): T17 sequence (whole entry) with S168C
# Method in brief: as §1
structure (smiles),measurement,setting,value
C=CC(C)(O)CCC=C(C)CCC=C(C)C (stereo not given),odorant receptor agonist call,OR1L3 (Homo sapiens),inactive
CCCCC1CCC(=O)O1 (stereo not given),odorant receptor agonist call,OR1L3 (Homo sapiens),inactive
CC=CC(=O)C1C(C)=CCCC1(C)C (stereo not given),odorant receptor agonist call,OR1L3 (Homo sapiens),active
CCOC(=O)CC1(C)OCCO1,odorant receptor agonist call,OR1L3 (Homo sapiens),inactive
Cc1occc(=O)c1OC(=O)C(C)C,odorant receptor agonist call,OR1L3 (Homo sapiens),inactive
CC(CC=O)c1ccc(C(C)(C)C)cc1 (stereo not given),odorant receptor agonist call,OR1L3 (Homo sapiens),inactive
Cc1ccc(C(C)C)cc1O,odorant receptor agonist call,OR1L3 (Homo sapiens),inactive
CC(=O)C=CC1=C(C)CCCC1(C)C,odorant receptor agonist call,OR1L3 (Homo sapiens),inactive
CCCC(C)C(=O)OCC (stereo not given),odorant receptor agonist call,OR1L3 (Homo sapiens),inactive
C=CC(C)(CCC=C(C)C)OC(C)=O (stereo not given),odorant receptor agonist call,OR1L3 (Homo sapiens),inactive
CCCCCCCCC(OC(C)=O)OC(C)=O,odorant receptor agonist call,OR1L3 (Homo sapiens),inactive
CCCCCC1C(=O)CCC1CC(=O)OC (stereo not given),odorant receptor agonist call,OR1L3 (Homo sapiens),inactive
CCCCCC1COCCC1OC(C)=O (stereo not given),odorant receptor agonist call,OR1L3 (Homo sapiens),inactive
CCCCCCC=CCCC=O,odorant receptor agonist call,OR1L3 (Homo sapiens),inactive
same,odorant receptor agonist call,OR1L4 (Homo sapiens),inactive
same,odorant receptor agonist call,OR1L4,inactive
same,odorant receptor agonist call,OR1L6 (Homo sapiens),inactive
same,odorant receptor agonist call,OR1L8 (Homo sapiens),inactive
same,odorant receptor agonist call,OR1L8 T27P R211P,inactive
same,odorant receptor agonist call,OR1M1 (Homo sapiens),inactive
same,odorant receptor agonist call,OR1N1 (Homo sapiens),inactive
same,odorant receptor agonist call,OR1N2 W37R,inactive
same,odorant receptor agonist call,OR1N2,inactive
same,odorant receptor agonist call,OR1Q1 (Homo sapiens),inactive
same,odorant receptor agonist call,OR1Q1,inactive
same,odorant receptor agonist call,OR1S1 (Homo sapiens),inactive
same,odorant receptor agonist call,OR1S2 (Homo sapiens),inactive
same,odorant receptor agonist call,OR1S2 E17G,inactive
same,odorant receptor agonist call,OR1S2 V225T G240R,inactive
same,odorant receptor agonist call,OR2A1 (Homo sapiens),inactive
same,odorant receptor agonist call,OR2A1 S168C,inactive
CCc1ccc(CC(C)(C)C=O)cc1,odorant receptor agonist call,OR1L3 (Homo sapiens),inactive
CCC=C(C)C(O)CCCCC (stereo not given),odorant receptor agonist call,OR1L3 (Homo sapiens),inactive
CC1=CCC2CC1C2(C)C (stereo not given),odorant receptor agonist call,OR1L3 (Homo sapiens),inactive
COc1ccc(C)cc1,odorant receptor agonist call,OR1L3 (Homo sapiens),inactive
OCc1ccccc1,odorant receptor agonist call,OR1L3 (Homo sapiens),inactive
CCC(=O)C=CC1C(C)=CCCC1(C)C (stereo not given),odorant receptor agonist call,OR1L3 (Homo sapiens),inactive
C=CCOC(=O)COCCC(C)C,odorant receptor agonist call,OR1L3 (Homo sapiens),inactive
CC(C)CCCC(C)(C)O,odorant receptor agonist call,OR1L3 (Homo sapiens),inactive
CC(=O)OCc1ccccc1,odorant receptor agonist call,OR1L3 (Homo sapiens),inactive
COC1CC2CC1C1CC(C=O)CC21 (stereo not given),odorant receptor agonist call,OR1L3 (Homo sapiens),inactive
CC(C)(C)C1CCCCC1OCCCCO (stereo not given),odorant receptor agonist call,OR1L3 (Homo sapiens),inactive
CC1CC(C)(c2ccccc2)CO1 (stereo not given),odorant receptor agonist call,OR1L3 (Homo sapiens),inactive
CC(C)=CCCC(C)CC=O (stereo not given),odorant receptor agonist call,OR1L3 (Homo sapiens),inactive
CCCCC(S)C(C)CO (stereo not given),odorant receptor agonist call,OR1L3 (Homo sapiens),inactive
same,odorant receptor agonist call,OR1L4 (Homo sapiens),inactive
same,odorant receptor agonist call,OR1L6 (Homo sapiens),inactive
same,odorant receptor agonist call,OR1L8 (Homo sapiens),inactive
same,odorant receptor agonist call,OR1M1 (Homo sapiens),inactive
same,odorant receptor agonist call,OR1N1 (Homo sapiens),inactive
same,odorant receptor agonist call,OR1N2,inactive
same,odorant receptor agonist call,OR1Q1 (Homo sapiens),inactive
same,odorant receptor agonist call,OR1S1 (Homo sapiens),inactive
same,odorant receptor agonist call,OR1S2 (Homo sapiens),inactive
same,odorant receptor agonist call,OR2A1 (Homo sapiens),inactive
